Experiments:
[1] = Nicotinic activity on frog rectus abdominis; type: functional, Rectus abdominis muscle
[2] = Eudismic ratio was determined in frog rectus abdominis; type: functional, Rectus abdominis muscle
[3] = Eudismic ratio was determined in guinea pig ileum; type: functional
[4] = Equipotent molar ratio(EPMR) between the ED50 of compound and ED50 of carbachol calculated on frog rectus abdominis; type: functional, Rectus abdominis muscle
Outline: (§1)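 ED50 for test agonist and for carbachol (reference) were obtained by regressing the angular transform of fractional contractile effect against log agonist concentration. Potency is expressed as the equipotent molar ratio, ED50 test/ED50 carbachol. Values below 1 indicate greater potency than carbachol.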

[5] = Equipotent molar ratio(EPMR) between the ED50 of compound and ED50 of carbachol calculated on guinea pig ileum; type: functional; outline: as §1
[6] = Muscarinic selectivity is reported as the ED50 ratio (ED50 Nicotinic / ED50 Muscarinic); type: functional
Outline: (§2)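 Selectivity is computed from nicotinic (frog rectus abdominis) and muscarinic (guinea pig ileum) data as ED50(N)/ED50(M) and as EPMR(N)/EPMR(M). Each ED50 comes from regressing the angular transform of fractional effect on log agonist concentration, with carbachol as the reference.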

[7] = Muscarinic selectivity is reported as the EPMR ratio (EPMR Nicotinic/ EPMR Muscarinic); type: functional; outline: as §2
Cavia porcellus = species: Cavia porcellus; test: Muscarinic activity on guinea pig ileum; type: functional

| SMILES | ED50 [1] | Eudismic ratio [2] | Eudismic ratio [3] | EPMR [4] | EPMR [5] | Selectivity [6] | Selectivity [7] | ED50 (Cavia porcellus) |
| --- | --- | --- | --- | --- | --- | --- | --- | --- |
| C[C@H]1O[C@@H](C[N+](C)(C)C)CS1(=O)=O.[I-] | 0.033 nM | 12 | 1 | 6.5 | 170 | 2.1 | 0.04 |  |
| C[C@@H]1O[C@H](C[N+](C)(C)C)CS1(=O)=O.[I-] |  |  |  | 76 | 168 |  |  | 0.000158 nM |
| C[C@@H]1O[C@H](C[N+](C)(C)C)CS1(=O)=O |  |  |  |  |  | 24 | 0.5 |  |
| C[C@H]1O[C@@H](C[N+](C)(C)C)C[S+]1[O-].[I-] (mixture of isomers) | 2300 nM |  |  | 45 | 1.3 |  |  | 12.2 nM |
| C[C@H]1O[C@H](C[N+](C)(C)C)C[S+]1[O-].[I-] (mixture of isomers) | 2100 nM |  |  | 41 | 209 |  |  | 19.6 nM |
| C[C@@H]1O[C@H](C[N+](C)(C)C)CS1(=O)=O.[I-] (racemic) |  |  |  | 15 | 281 |  |  | 0.000264 nM |
| C[C@@H]1O[C@H](C[N+](C)(C)C)CS1(=O)=O (racemic) |  |  |  |  |  | 3 | 0.05 |  |
| C[C@@H]1O[C@H](C[N+](C)(C)C)C[C@H]1O (racemic) [MUSCARINE] | > 500 |  |  | >95 | 0.8 |  |  | 79.4 nM |
| C[N+](C)(C)CCOC(N)=O.[Cl-] [CARBACHOL] | 5100 nM |  |  | 1 | 1 |  |  | 94 nM |

— ChEMBL document CHEMBL1123629, “Resolution, absolute configuration, and cholinergic enantioselectivity of (-)- and (+)-c-2-methyl-r-5-[(dimethylamino)methyl]-1,3-oxathiolane t-3-oxide methiodide and related sulfones” (1987)
